The sample as a whole holds a higher share of hits than the screen did.
HCT116 bCat-KO: beta-catenin-lacking colon tumor cell growth suppression | HCT116 beta-catenin knockout viability, CellTiter-Glo, 60 h; stronger effect = lower value | viability, % at 10 µM | 1.5% of 140,000 active;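 active means viability at or under a set limit, the compound median less 4 SD, cut at about 6% in these data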
Lung fibro prol: blocks proliferation of human lung fibroblasts | 1.1% of 85,000 active | viability, % at 10 µM | LL 47 human lung fibroblast viability, ATP luminescence; stronger effect = lower value;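 active means viability at or below 50% in the single dose screen; inactive means viability above 50%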;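 further: compound exposure lasted 72 h before the ATP readout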
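Material: human LL 47 lung fibroblast cells; quantity: 1,150 cells/well; medium: IMEM plus 15% FBS; doses: 0.1% DMSO in all compound wells; timing: overnight attachment after seeding, then 72 h compound exposure at 37 °C; detection: CellTiter-Glo luminescence; measure: % viability of median cell-only signal; controls: cell-only wells, no compound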
H69AR inhibit: blocks growth of human H69AR lung tumor cells. H69AR lung tumor viability, ATP luminescence, 72 h; stronger effect = lower value. viability, % at 10 µM. 6% of 85,000 active;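 active means viability at or below 40%; inactive means viability above 40%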;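 further: multidrug resistant small cell line overexpressing MRP-1 efflux transporter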
HCT116 PTEN-null: PTEN-deleted cell growth suppression | HCT116 PTEN-null viability, CellTiter-Glo, 60 h; stronger effect = lower value | viability, % at 10 µM | 1.2% of 140,000 active;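 active means viability at or below a set limit, 4 SD under the median of all tested compounds, cut at about 3.7% in these data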;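 further: PTEN knockout HCT116 line with beta catenin targeted HCT116 as companion control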
HUVEC inhibit: inhibitors of human endothelial cell proliferation; HUVEC proliferation, CellTiter-Glo luminescence, 72 h; stronger effect = lower value; viability, % at 10 µM (by protocol); 1.1% of 86,000 active;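 active means viability at or below 30%; inactive means viability above 30%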
Numbers stand for hits; i = inactive; nt = no result given.

SMILES	HCT116 bCat-KO	Lung fibro prol	H69AR inhibit	HCT116 PTEN-null	HUVEC inhibit
COC(=O)c1c(NC(=O)COC(=O)CCc2ccc(S(=O)(=O)N3CCOCC3)cc2)sc2c1CCC2	i	nt	nt	i	nt
CC(=O)Nc1ccc(Cl)cc1C1COC(=O)C1=N (centres undefined)	i	nt	nt	i	nt
COc1ccc(C2OC34CCCCC3C(C#N)(C#N)C2(C#N)C(=N)O4)cc1 (centres undefined)	i	i	34	i	i
C#CCSc1nnc(-c2ccc(OC)cc2)o1	i	i	19	i	i
O=C(Nc1ccc(N2CCOCC2)c(Cl)c1)c1c(F)c(F)c(F)c(F)c1F	i	i	32	i	i
CCOc1ccc(NC(=O)c2ccco2)c([N+](=O)[O-])c1	i	nt	nt	i	nt
COc1ccc(N2C(N)=C(C#N)C(c3cccnc3)C3=C2CC(C)(C)CC3=O)cc1 (centres undefined)	i	i	17.7	i	i
O=C(CSc1nc2ccccc2[nH]1)Nc1cc(C(F)(F)F)ccc1N1CCOCC1	i	i	31	i	i
Cc1ccc(S(=O)(=O)c2ccc(Cl)cc2)cc1S(=O)(=O)NC(C)C(=O)O (centres undefined)	i	nt	nt	i	nt
COc1ccc(C2=Nn3c(nnc3-c3ccccn3)SC2)cc1	i	i	24	i	i
N#Cc1c(NC(=O)CSc2ncccn2)oc(-c2ccccc2)c1-c1ccccc1	nt	i	i	nt	i
Cc1nn(Cc2ccc(Cl)cc2)c(C)c1NC(=O)CSc1nc2c(c(C(F)(F)F)n1)CCc1ccccc1-2	i	nt	nt	3.5	nt
O=C(NCc1ccccc1Cl)c1ccccc1Oc1ccccc1	i	nt	nt	i	nt
O=C(N/N=C\c1ccccc1)c1sccc1-n1cccc1	i	nt	nt	i	nt
CCN(CC)c1nc(C#N)cc(-c2ccc(OC)cc2)n1	i	i	31.9	i	i
CNC(=O)CSc1nnc(SCCC(=O)O)s1	i	nt	nt	i	nt
C#CCSc1nnc(CSc2nc3ccccc3s2)n1-c1ccccc1	i	i	3.0	i	i
COc1cccc(C(=O)CSc2nnc(-c3cc(OC)cc(OC)c3)o2)c1	i	i	8.7	i	24
O=C(CSc1nnc(NC(=O)c2ccc(S(=O)(=O)N3CCOCC3)cc2)s1)Nc1ccccc1C(F)(F)F	i	nt	nt	i	nt
CCSc1nccc(-c2nn(-c3ccc(C)cc3)ccc2=O)n1	i	i	18.4	i	i
COc1cccc(OCCCOc2ccccc2C(C)C)c1	i	nt	nt	i	nt
CCCCCn1c(=NC(=O)c2ccco2)c(C(=O)OCC)cc2c(=O)n3ccccc3nc21	i	i	27	i	i
Cc1ccc(-c2ccc(=O)n(CC(=O)N3CCN(c4cccc(C)c4)C(C)C3)n2)cc1 (centres undefined)	i	i	i	i	i
CCOC(=O)c1c(CN2CCCCC2)n(C)c2cc(Br)c(OC)cc12	i	i	i	i	i
CCCCN(CCCC)S(=O)(=O)c1ccc(C(=O)Nc2nnc(COC)o2)cc1	i	i	27	i	i
SMILES	HCT116 bCat-KO	Lung fibro prol	H69AR inhibit	HCT116 PTEN-null	HUVEC inhibit
CC1CN(S(=O)(=O)c2cccc(C(=O)OCC(=O)Nc3ccc4c(c3)OCO4)c2)CC(C)O1 (centres undefined)	i	i	1.0	i	i
COc1ccccc1C(C)NC(=O)c1ccc(C)o1 (centres undefined)	i	i	26	i	i
O=C(Nc1nccs1)c1cc2c(s1)-c1ccccc1OC2	i	nt	nt	i	nt
COc1cccc(NC(=S)N2CCN(c3ccccn3)CC2)c1	i	nt	nt	i	nt
Cc1cnn(-c2cc(N/N=C/c3ccccc3F)ncn2)c1	i	nt	nt	2.6	nt
CCCCNC(=O)c1onc(CCl)c1C(=O)OC	i	nt	nt	i	nt
CC(=O)[C@H]1[C@@H]2C(=O)N(c3cccc(Cl)c3)C(=O)[C@@H]2[C@H]2c3ccccc3C=CN21	i	i	i	i	i
COc1ccc(C(=O)C(CCC(CNC(C)(C)C)C(=O)c2ccc(OC)cc2)CNC(C)(C)C)cc1 (centres undefined)	1.0	nt	nt	1.2	nt
Cc1ccc(NC2=C(NC(=O)c3ccccc3)C(=O)c3ccccc3C2=O)cc1Cl	5.7	nt	nt	i	nt
CCCn1c(=O)c(C(=O)NNS(=O)(=O)c2ccc(Cl)cc2)c(O)c2ccccc21	i	nt	nt	i	nt
Cc1cc(-c2csc(N)n2)c(C)n1CCC(C)C	i	i	i	i	i
CC(/C=N\NC(=O)c1ccc(C)nc1)=C\c1ccccc1	i	nt	nt	i	nt
Cc1ccc(-n2c(SCC(=O)Nc3nccs3)nc3c(c2=O)SCC3)cc1	i	27	i	i	i
Cc1ccc(Oc2ccc(S(=O)(=O)N3CCOCC3)cc2C(N)=O)c(-n2nc3ccccc3n2)c1	i	i	31	i	i
C/C(=N\NC(=O)c1ccccc1O)C1C(=O)c2ccccc2C1=O	4.0	nt	nt	i	nt
CCn1cc([N+](=O)[O-])c(C(=O)Nc2ccn(Cc3ccccc3F)n2)n1	i	nt	nt	i	nt
O=C(c1nn2c(C(F)(F)F)cc(-c3ccco3)nc2c1Br)N1CCCc2ccccc21	i	45.7	38.6	i	i
CCN1/C(=C/c2ccc3cccc(C)c3[n+]2CC)Sc2ccccc21	1.7	nt	nt	2.0	nt
Cc1nn2c(NCCCN3CCOCC3)c3c(nc2c1-c1ccccc1)CCC3	i	i	i	i	i
OC(COCc1ccc(Cl)cc1)CN1CCN(c2ccccn2)CC1 (centres undefined)	i	nt	nt	i	nt
Cc1cc(N2CCN(C(=O)c3ccco3)CC2)n2nc(C)c(-c3ccc(Cl)cc3)c2n1	nt	i	16	nt	i
CCOC(=O)C1CCN(C(=O)Nc2ccc3nc(-c4ccco4)c(-c4ccco4)nc3c2)CC1	i	i	37.9	i	i
Cc1ccc(S(=O)(=O)n2nc(C)cc2C)cc1	i	i	i	i	i
Nc1c(C(=O)C2CC2)sc2nc(-c3cccs3)cc(C(F)(F)F)c12	i	i	12	i	i
C/C(=N\Nc1cc(Cl)nc(C)n1)c1ccc(Cl)c(Cl)c1	i	nt	nt	i	nt
SMILES	HCT116 bCat-KO	Lung fibro prol	H69AR inhibit	HCT116 PTEN-null	HUVEC inhibit
CC1=C(C(=O)OC(C)C)C(c2cccc([N+](=O)[O-])c2)n2c(cc(=O)[nH]c2=S)N1 (centres undefined)	i	nt	nt	i	nt
Nc1nc(CN2CCCCCC2)nc(Nc2ccccc2)n1	i	i	i	i	i
c1cncc(Nc2nc(-c3ccncc3)cs2)c1	i	i	i	i	i
COc1ccc(-n2ncc3c(N4CCN(c5cc(C)ccc5C)CC4)ncnc32)cc1	i	i	i	i	i
CCn1c(SCC(=O)Nc2nc(C)cs2)nnc1C(NC(=O)c1ccccc1Cl)C(C)C (centres undefined)	i	i	38.0	i	i
O=C(NNC1=C(C(=O)C(F)(F)F)CCC1)c1cccc(O)c1	i	i	i	i	i
C=CCOC(=O)C1=C(C)NC(SCC(=O)OCC)=C(C#N)C1c1ccc(O)c(OC)c1 (centres undefined)	i	i	i	i	i
Fc1ccc(Br)cc1C1C=C(c2cccnc2)Nc2ncnn21 (centres undefined)	i	i	24.6	i	i
COc1ccc(C(NC(=O)c2c(F)c(F)c(F)c(F)c2F)c2ccccc2)cc1 (centres undefined)	1.3	nt	nt	1.7	nt
O=C(Nc1ccc(F)cc1)C(Sc1nc2ccccc2[nH]1)c1ccccc1 (centres undefined)	2.7	nt	nt	2.6	nt
CC(C)Cc1nc2oc3c(Cl)ncnc3c2c2c1CCC2	0.9	45	i	0.8	3.3
COc1cc(/C=C(\C#N)c2nc3ccccc3[nH]2)cc(Br)c1OCc1ccc(F)cc1	2.1	nt	nt	2.1	nt
C=CCc1cc(C)ccc1OCCOCCn1ccnc1	i	nt	nt	i	nt
Cc1nnc(C)c2c(C)n(C(c3ccccc3)c3ccccc3)c(C)c12	i	i	26	i	i

Screens deposited in PubChem BioAssay by SRMLSC.
